Reference: ChEMBL document CHEMBL4513216, “Probing the Open Global Health Chemical Diversity Library for Multistage-Active Starting Points for Next-Generation Antimalarials” (ACS Infect Dis, 2020)

Assay: Toxicity liver stage against HepG2, at 10uM
Type: cell-based
Design: test concentration 10 uM, cell line HepG2-A16-CD81EGFP
Details: human, HepG2-A16-CD81EGFP cells; read-out: INHIBITION
How it was run: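 Uninfected HepG2-A16-CD81EGFP cells, 3 × 10^3 per well, 1536-well, plated on prespotted compound at 10 μM final, parasite-free screening media added to match infected plates; puromycin 10 μM positive, DMSO 0.5% negative; run in parallel with 48 h PbLuc assay at 37 °C, 5% CO2; viability by CellTiter-Glo luminescence, normalized to controls.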

| SMILES | cytotoxicity at 10 µM [%] |
| --- | --- |
| COc1ccccc1COCC(O)CN(C)Cc1cccc(Cl)c1 (stereo not given) | -1.28 |
| CC(=O)N1CCC(N2CCOC[C@H]2c2nc(C(C)(C)C)c[nH]2)CC1 | 6.51 |
| CCOCc1nc(N2CCOCC2)sc1C(=O)NCCCc1ccco1 | -87.3 |
| Cc1ccn(CCC(=O)NC(C)Cc2ccco2)n1 (stereo not given) | -4.1 |
| O=C1c2cccnc2OC(CN2CCOCC2)CN1CC1CC1 (stereo not given) | -6.17 |
| COc1ccc2c(ccn2CCC(=O)NCCCC(=O)O)c1 | 5.7 |
| COC(=O)[C@@H](NC(=O)c1snnc1-c1ccc(OC)cc1)C(C)C | 4.96 |
| O=C(c1cnn2c1OCCC2)N1CCN(C(=O)C2CCCO2)CC1 (stereo not given) | -6.19 |
| CN(C)C(=O)N1CC(=O)NCC12CCN(C(=O)c1ccco1)C2 (stereo not given) | -0.125 |
| O=C1CC2(CCCCN2C(=O)c2ccoc2)CN1Cc1ccccc1 (stereo not given) | 6.35 |
| C[C@@H]1C[C@H]2CN(S(=O)(=O)c3ccc(F)cc3)C[C@H]2O1 | 3.26 |
| O=C([C@H]1COC[C@H]2CN(CC3CCC3)C[C@H]21)N1CCOCC1 | 17.3 |
| Cc1cc(CN2C[C@@H]3COC[C@]3(c3nnc(C)o3)C2)no1 | -2.11 |
| CC(C)n1cnc(C2CN(C)c3ccc(C(=O)NC4CCCC4)cc32)n1 (stereo not given) | 10.4 |
| O=C1[C@@H]2CCN(Cc3ccc(F)cc3)C[C@@H]2OCCN1c1cccnc1 | 8.82 |
| CN1CC[C@]2(CN(Cc3cccs3)C[C@H]2c2ccccc2)C1=O | 9.82 |
| CCO[C@@H]1CCN(c2ccc(C)nn2)[C@@H]1Cc1cnn(C)c1 | 2.2 |
| COCC1CC2(CCNCC2)CN1c1ncccn1 (stereo not given) | 7.51 |
| Cn1nc(CNC(=O)c2nc3ccccc3s2)c2c1CCOC2 | -3.16 |
| Cc1ncsc1CN1C[C@@H](OCC2CC2)[C@H]2OCCC[C@H]21 | -9.76 |
| CCNC(=O)c1nc2c(s1)CCCN2S(C)(=O)=O | -12.6 |
| CCn1nc(C)c2nnn(CC(=O)Nc3cccc(Cl)c3)c(=O)c21 | 4.47 |

| SMILES | cytotoxicity at 10 µM [%] |
| --- | --- |
| Cc1cc(C)n(CCNCc2cc(-c3ccc(Cl)cc3)c[nH]c2=O)n1 | -2.38 |
| CC(C)C(=O)N1CCCC(Cc2ccccn2)C1 (stereo not given) | -5.3 |
| Cc1n[nH]c(C)c1-c1nccnc1CC1CCNC1 (stereo not given) | -4.96 |
| COc1ccc2c(c1)CC(C1CCOCC1)N(C(=O)c1cnccn1)C2 (stereo not given) | 5.21 |
| Cc1n[nH]c(C)c1S(=O)(=O)N1CCC(Oc2cnccn2)CC1 | 3.15 |
| Cc1nc(-c2ccccc2C(=O)O)cc(C2CCN(C(C)C)C2)n1 (stereo not given) | -13.1 |
| CC(O)c1cn(Cc2ccc(Cl)cc2)nn1 (stereo not given) | 8.75 |
| O=S(=O)(c1ccc(F)cc1Cl)N1CCCC1c1ccncc1 (stereo not given) | -7.95 |
| CCOc1cccc(CNC(=O)NC2CC=CC2)c1OC(F)F | -49.1 |
| Cc1ccc(Cl)c(NC(=O)NC2(C)CCOC2)c1 (stereo not given) | -46.7 |
| Cc1ccc(NC2CCN(C(=O)CCC3CCCO3)CC2)nn1 (stereo not given) | -1.2 |
| CCOc1c(F)cccc1C(=O)N(C)CCc1ccccn1 | 18.6 |
| O=C(C(c1ccccc1)S(=O)(=O)c1ccccn1)N1CCCCC1 (stereo not given) | 5.7 |
| CCOc1ccc(CN(C)C(=O)c2nc(N3CCCC3)ncc2Cl)cc1 | -33 |
| CC(C)c1ncc(C(=O)N(C)c2ccc(Br)cn2)s1 | 9.12 |
| CCC(CC)C(=O)NCc1c(C)nn(C)c1N1CCCN(C)CC1 | 0.295 |
| CCOC(=O)C1CCCN(Cc2cc(C#N)n(C)c2C)C1 (stereo not given) | 0.0308 |
| O=C(COC1CCCC1)N1CCCC1c1noc(C2CC2)n1 (stereo not given) | 11 |
| Cc1ccc(CN(C(=O)NCc2nnc3n2CCCCC3)C2CC2)o1 | 9.35 |
| Cc1ccc(NCCNC(=O)c2cc(CC(C)C)n[nH]2)nn1 | 0.37 |
| Cc1cc(NCCNS(=O)(=O)c2cccc(Cl)c2)nc(C)n1 | 2.9 |
| O=C(c1[nH]nc(C2CC2)c1Cl)N1CCN(C2CC2)C(=O)C1 | -4.81 |

| SMILES | cytotoxicity at 10 µM [%] |
| --- | --- |
| COc1ncccc1NC(=O)NC(C)(C)c1ncc(C)s1 | -9.44 |
| Cc1cc(C(=O)N2CCCC(N3CCCCCC3)C2)nn1C(C)(C)C (stereo not given) | -4.4 |
| Cc1ccc2cc(C(=O)N3CCN(C(=O)c4ccoc4)CC3)[nH]c2c1 | -43.6 |
| CSC(C)C(=O)NS(=O)(=O)c1ccc(F)c(C(F)(F)F)c1 (stereo not given) | -6.52 |
| CC(Cn1cccn1)NC(=O)NCCCN1CCc2ccccc21 (stereo not given) | -0.449 |
| Cc1cc(CN2CCN(C(=O)NCCCc3cn[nH]c3C)CC2)on1 | -13.2 |
| Cn1cc(NC(=O)NC2CCCN(c3ccccc3Cl)C2=O)cn1 (stereo not given) | -41.8 |
| CCc1nnsc1C(=O)N(C)Cc1ccc(C)o1 | -46.5 |
| CC1COCCN1C(=O)NCCCn1ccnc1 (stereo not given) | -44.9 |
| Cn1ccnc1CN1CCC2(CC1)CC(N1CCCC1)c1ccccc12 (stereo not given) | 7.24 |
| Cn1cc(-c2cnc(-c3ccnn3C)nc2)cc1C(=O)NC1CC1 | 3.77 |
| COCC1CN(S(=O)(=O)c2cccs2)Cc2ncnn2C1 (stereo not given) | -120 |
| CS(=O)(=O)N1C[C@@H]2COC[C@]2(C(=O)NCCc2cccs2)C1 | -110 |
| C[C@H](O)CNc1cc(-c2cn[nH]c2)ncn1 | -15.6 |
| O=C(NCCN1CCOC1=O)c1cnc(-c2cccnc2)nc1 | 0.611 |
| CSC(C)CCN1CCCn2nc(CNC(=O)C3CCC3)cc2C1 (stereo not given) | 0.812 |
| CCc1ncc(C(=O)N2C[C@@H](C)O[C@@H](C)C2)cn1 | -4.34 |
| COc1ccc(C(C(=O)O)N(C)CCN2CCCC2)cc1F (stereo not given) | 1.38 |
| O=C(CN1CCOC1=O)N1CCC2(CCc3ccccc32)CC1 | -15.8 |
| CN(C)C(=O)NCC(=O)N1CCCC2(CCC(=O)N(CC3CC3)C2)C1 (stereo not given) | -8.38 |
| Cn1c(=O)oc2ccc(NC(=O)N3CCSCC3)cc21 | 2.58 |
| Cc1ccc(CN2CCN(Cc3nccn3C)[C@H]3CS(=O)(=O)C[C@H]32)o1 | -3.65 |

| SMILES | cytotoxicity at 10 µM [%] |
| --- | --- |
| Cc1cc(NCCSc2nccn2C)n2nc(C)c(C)c2n1 | 9.75 |
| CCn1c(CN(C)C)nnc1C1CCN(Cc2cccc(F)c2F)CC1 | 1.49 |
| CCCSCC(=O)N1CCCC(c2nccn2Cc2ccncc2)C1 (stereo not given) | 4.69 |
| COc1ccccc1C1CNC(=O)c2nc(-c3cn(C)nc3C)[nH]c2C1 (stereo not given) | -1.07 |
| Nc1ncc(CN2C[C@H](C3CC3)[C@@H](N)C2)cn1 | -44.6 |
| CN(C)Cc1nnc(C2CCCN(Cc3ccc(Cl)s3)C2)n1C (stereo not given) | -11.1 |
| CCOCCOc1ccccc1C(=O)N1C[C@H](C2CC2)[C@@H](N)C1 | -0.332 |
| CC(NCc1cc(O)c2cccc(F)c2n1)c1ccccc1O (stereo not given) | 4.28 |
| COc1cccc(CN2CCN(Cc3ccc4nonc4c3)CC2=O)c1 | -1.98 |
| CCC1CN(C(=O)c2ccc(=O)[nH]n2)CCC(=O)N1Cc1ccccc1 (stereo not given) | 10.4 |
| CCCNC(=O)c1cc(OC)c(OC)cc1N(C)S(C)(=O)=O | -5.18 |
| Cc1cc(=O)n(CC(=O)Nc2ccc(Cl)cc2)nc1C | -1.74 |
| OC1CCN(C2CCN(Cc3cccc(Cn4cccn4)c3)CC2)CC1 | -1.47 |
| CCNC(=O)[C@@H]1C[C@H](NC(=O)Cc2ccsc2)CN1Cc1ccc(C)o1 | -11.8 |
| CN(CCO)Cc1nnc(C2CCN(C3CCCCC3)CC2)n1C | 20.7 |
| CNC(=O)c1ccc(C(=O)N2CCCCC2Cn2cc(C)cn2)cn1 (stereo not given) | -3.54 |
| O=C(CCNC(=O)c1ccoc1)Nc1cc(F)ccc1F | -12.8 |
| O=C(CCNC(=O)C1CCCC1)NCc1cccnc1-n1cncn1 | -3.39 |
| O=C(NCCOc1ccc2c(c1)OCO2)C1CC(=O)N(CC2CC2)C1 (stereo not given) | -6.63 |
| CC(NC(=O)NCC1(c2ccccc2)CCC1)c1nncn1C (stereo not given) | -10.4 |
| NC(=O)C1CN(C(=O)Nc2ccccc2SC(F)(F)F)CCO1 (stereo not given) | -8.3 |
| CC(C)c1nc(CC(=O)N2CCCC(n3cncn3)C2)cs1 (stereo not given) | -8.24 |

| SMILES | cytotoxicity at 10 µM [%] |
| --- | --- |
| Cc1ccc(C(=O)N2CCN(CC(O)c3ccc(F)cc3)CC2)s1 (stereo not given) | -8.93 |
| CNS(=O)(=O)CCCN1CCCC1c1cc(C)on1 (stereo not given) | -6.31 |
| Cc1cnn(CC2CCCN2C(=O)Cc2n[nH]c3ccccc23)c1 (stereo not given) | -9.16 |
| Cc1cnn(CC2CCCN2CC(=O)Nc2cc(C(C)(C)C)no2)c1 (stereo not given) | -7.76 |
| CCc1ccsc1C(=O)N1CCN(CC(O)CC)CC1 (stereo not given) | -4.25 |
| Cc1nc(NCc2cccc(F)c2)cc(C2CCNCC2)n1 | 2.79 |
| COCCN1CCOCC12CCN(C(=O)Cc1cccs1)CC2 | 10.8 |
| COc1ccc(CN2CCc3ncnc(C4CCOC4)c3CC2)cc1 (stereo not given) | -9.25 |
| O=S(=O)(C1CC1)N1CCC2(CCCN(Cc3ccccn3)C2)C1 (stereo not given) | -0.336 |
| Cn1nc(COc2cncnc2)c2c1CCN(Cc1ccccn1)C2 | 9.67 |
| CC(=O)N1CCn2c(-c3cccc(F)c3)cnc2C12CCNCC2 | 4.98 |
| c1ccc(CN2CCCn3nnc(COc4ccccn4)c3C2)nc1 | 8.43 |
| COc1ncc(C2(O)CCN(Cc3cc(F)ccc3F)CC2)c(OC)n1 | -16.1 |
| COc1ccc(S(=O)(=O)NCC(N)c2ccccc2)c(C)c1 (stereo not given) | 0.0381 |
| CC(C)N(C)[C@@H]1CCN(Cc2nccs2)[C@H]1Cc1ccncc1 | -2.75 |
| O=C1C[C@H]2[C@@H](CCN2C(=O)Cc2cccs2)N1Cc1cccnc1 | 7.48 |
| FC(F)Oc1ccc(CNCc2cc(Cl)c3c(c2)OCO3)cc1 | 2.63 |
| CN1CCc2c(c(COc3cncnc3)nn2CC2CC2)C1 | 8.61 |
| O=C1CC2(CCN(CC3CC3)C2)CN1c1ccc2c(c1)OCO2 (stereo not given) | -2.47 |
| CNC(=O)[C@@H]1C[C@H]2CN(c3ncccn3)C[C@H]2N1C(C)C | 9.72 |
| CCOCC1CN(C(=O)COc2ccccc2C)Cc2ncn(C)c21 (stereo not given) | 0.78 |
| CN(C)[C@@H]1CN(C(=O)Cc2cccs2)[C@@H]2CCCO[C@H]12 | 5.93 |
